Assay outcomes deposited in PubChem by several laboratories.
M1 antagonist = antagonists of rat M1 muscarinic receptor. AID 628. 3.4% of 64,000 active. B-score at 10 µM. CHO-M1 cells, Fluo-4 calcium, ACh EC80 antagonist mode; active compounds read low. P08482;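 active = calcium fluorescence response, raw or row-and-column corrected B-score, differing from the plate sample mean either way at a set confidence level, mostly lower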
S1P3 ag = S1P3 (human) receptor agonism; Q99500; S1P3 NFAT-BLA reporter cells, FRET ratio; relative to 1 µM S1P, basal subtracted; activation, % at 4.5 µM; 0.1% of 60,000 active;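 active = activation above the screen-wide mean plus 3 SD, cut at about 4.5% in these data, passing the limit was not always enough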
Target sequence (Q99500 whole entry, looked up): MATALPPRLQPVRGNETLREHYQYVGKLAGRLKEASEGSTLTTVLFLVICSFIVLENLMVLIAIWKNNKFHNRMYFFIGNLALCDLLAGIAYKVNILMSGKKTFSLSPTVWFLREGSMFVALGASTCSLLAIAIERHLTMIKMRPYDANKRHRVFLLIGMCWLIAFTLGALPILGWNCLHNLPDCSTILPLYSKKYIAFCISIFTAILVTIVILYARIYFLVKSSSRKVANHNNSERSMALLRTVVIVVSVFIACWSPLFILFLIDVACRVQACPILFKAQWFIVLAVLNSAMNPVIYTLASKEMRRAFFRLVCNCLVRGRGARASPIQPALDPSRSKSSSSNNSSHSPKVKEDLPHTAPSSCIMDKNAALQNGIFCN
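Assay system: CHO cells stably expressing human S1P3, Gα16 and NFAT-β-lactamase reporter. Timing: overnight plating, 4 h compound 37 °C, 2 h substrate RT. Signal: β-lactamase FRET emission ratio 460/535 nm. Measure: percent activation versus median 1 µM S1P response, basal-subtracted, per plate. Repeats: primary screen single test, confirmation screen in triplicate.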
RORA act = activates the human nuclear receptor RORA | CHO-K1 Gal4-RORA LBD luciferase reporter, luminescence; percent increase over mock-subtracted basal signal | activation, % at 10 µM | 1.5% of 65,000 active | P35398;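 active = activation above the mean of all tested compounds plus 3 SD, cut at about 49% in these data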;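 note: 0% = DMSO-treated RORA cells and 100% = added signal equal to DMSO minus mock-transfected cells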
S1P1 ag-PAM = agonists and agonism potentiators of human S1P1 receptor; S1P1 CRE-bla cells, forskolin, beta-lactamase FRET, potentiator mode; S1P1 agonist co-added at EC20, 2 nM; 100% = saturating reference agonist, 0% = basal; activation, % at 9.5 µM; 0.57% of 56,000 active; AID 449;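 active = activation above a cutoff set at the mean activation of all tested compounds plus 3 SD, cut at about 54% in these data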;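 note: forskolin at 4 µM as EC80 and the EC20 agonist is SEW2871; 100% = SEW2871 at its EC100 plus forskolin at EC80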
SF-1 act = activates the human nuclear receptor SF-1. Q13285. CHO-K1 Gal4-SF-1 LBD luciferase reporter; % increase over DMSO SF-1-specific signal. activation, % at 10 µM. 1.9% of 65,000 active;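 active = activation above the mean activation of all tested compounds plus 3 SD, cut at about 50% in these data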
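System: CHO-K1 cells with Gal4–hSF-1 LBD chimera plus Gal4-driven luciferase; quantity: 4,000 CHO-K1 cells per well; compound: one dose, 10 µM compound, 1% DMSO; times: 20 h compound treatment, 37 °C; measured by: SteadyLite luciferase luminescence; read-out: percent activation versus DMSO; benchmarks: DMSO and mock-transfected background; replicates: one test per compound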
M1 ag = activates the M1 muscarinic receptor. CHO-M1 cells, Fluo-4 calcium fluorescence, agonist mode; active compounds read high. B-score at 10 µM. 3% of 64,000 active;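 active = fluorescence rise, raw or as B-score row- and column-corrected plate score, outside the 99.7% band of its plate's samples, either direction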
M1 ag confirm = rat M1 muscarinic agonism, confirmation; shares compounds with M1 ag; CHO-M1 cells, Fluo-4 calcium fluorescence, agonist mode; actives lie on both sides; fluorescence change (max-min) at 10 µM; 19% of 1,700 active;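 active = fluorescence change differs from the solvent-only DMSO control mean at a set confidence level in both duplicate runs; inconclusive = differs from solvent-only control mean in just one of two runs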;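 note: an EC20 dose of acetylcholine follows compound addition during the same imaging run; raw fluorescence intensity difference in instrument units with no normalization to controls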
M4 ag counter = counter-screen for M1 agonists: activity at rat M4 receptor | shares compounds with M1 ag | CHO M4/Gqi5 cells, Fluo-4 calcium fluorescence, agonist mode; actives lie on both sides | fluorescence change (max-min) at 10 µM | 9% of 1,700 active | AID 1741;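 active = fluorescence change differing from the plate's solvent-only control wells at 99.7% confidence in both duplicates, whether higher or lower; inconclusive = differs from solvent controls in only one of two duplicates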
Starred values were filed as active, the others as inactive. The list is not random: actives were taken first. Their share in the collection is about 8.8%.

Results for Cc1ccc(-n2nc(-c3cccnc3)cc2C(=O)N2CCOCC2)c(C)c1 ?
M1 antagonist: -0.3; RORA act: 2; SF-1 act: 2; M1 ag: 20*; M1 ag confirm: inconclusive; M4 ag counter: -26

How did CC(=O)C(Sc1nn(C)c(=S)s1)C(=O)Nc1ccccc1 (stereo not given) do in these assays?
M1 antagonist: 0.4; S1P3 ag: -1; RORA act: 5; S1P1 ag-PAM: 3; SF-1 act: 5; M1 ag: -2.9

What do the screens show for `O=C(OCCN1C(=O)c2ccccc2C1=O)c1cc(S(=O)(=O)N2CCOCC2)ccc1Cl`?
M1 antagonist: 0.26; S1P3 ag: 0; RORA act: -4; S1P1 ag-PAM: 5; SF-1 act: -20; M1 ag: 3.7*; M1 ag confirm: -15; M4 ag counter: -25

How did COC(=O)COc1cc(C)cc2oc(=O)c(CC(=O)OC)c(C)c12 do in these assays?
M1 antagonist: 0.042; S1P3 ag: 0; RORA act: -9; SF-1 act: -11; M1 ag: 3.1*; M1 ag confirm: inconclusive; M4 ag counter: -33

How did Cc1ccc2nc(-c3ccccn3)cc(C(=O)NC3CCN(C)CC3)c2c1 do in these assays?
M1 antagonist: -0.18; S1P3 ag: 0; RORA act: -8; S1P1 ag-PAM: -30; SF-1 act: 11; M1 ag: -2.3*; M1 ag confirm: -20; M4 ag counter: -46

Results for N#Cc1ccc(COc2ccc(CCO)cc2-n2nc3ccccc3n2)cc1 ?
M1 antagonist: -0.62; S1P3 ag: -1; RORA act: -17; S1P1 ag-PAM: 1; SF-1 act: -5; M1 ag: 5.5*; M1 ag confirm: 7; M4 ag counter: -15

What do the screens show for `CCC(OC(=O)CC1Sc2ccccc2NC1=O)C(=O)NCC1CCCO1` (stereo not given)?
M1 antagonist: -0.44; S1P3 ag: -1; RORA act: -1; S1P1 ag-PAM: -1; SF-1 act: 4; M1 ag: -0.21

Results for CCOC(=O)C1CCCN(C(=O)Cn2cccc2C(=O)c2ccccc2)C1 (stereo not given) ?
M1 antagonist: 0.45; S1P3 ag: -1; RORA act: -28; S1P1 ag-PAM: -7; SF-1 act: -20; M1 ag: -2.6*; M1 ag confirm: inconclusive; M4 ag counter: -36

How did CCCn1nc(-c2ccccc2)c2nc3ccccc3nc21 do in these assays?
M1 antagonist: 0.5; S1P3 ag: -1; RORA act: -16; S1P1 ag-PAM: 21; SF-1 act: -15; M1 ag: 475*; M1 ag confirm: 492*; M4 ag counter: 1201*

What do the screens show for `Cc1cccc(/N=C/c2c(O)n(-c3cc(Cl)ccc3N3CCOCC3)c(=O)c3ccccc23)n1`?
M1 antagonist: 0.54; S1P3 ag: -1; RORA act: 18; S1P1 ag-PAM: 8; SF-1 act: 16; M1 ag: 0.0073

How did CC(C)C(=O)Nc1ccc(Nc2ccccc2)cc1 do in these assays?
M1 antagonist: -0.058; S1P3 ag: 0; RORA act: 34; S1P1 ag-PAM: 5; SF-1 act: 12; M1 ag: -1.2

What do the screens show for `CCC(c1nnc(SCC(=O)Nc2ccc(C(=O)Nc3ccccc3OC)cc2)o1)N(C)C` (stereo not given)?
M1 antagonist: 0.005; S1P3 ag: -1; RORA act: -17; S1P1 ag-PAM: 8; SF-1 act: 10; M1 ag: -0.48

Results for Cc1ccc(S(=O)(=O)c2c(N)n(Cc3ccco3)c3nc4ccccc4nc23)cc1 ?
M1 antagonist: 0.051; RORA act: 7; SF-1 act: -9; M1 ag: 12*; M1 ag confirm: 39; M4 ag counter: -10

Results for CC(C)(C)n1nnnc1C(c1cccs1)N1CCCc2ccccc21 (stereo not given) ?
M1 antagonist: -0.18; S1P3 ag: 0; RORA act: 15; S1P1 ag-PAM: 6; SF-1 act: -22; M1 ag: 0.44

Results for CC(=O)Nc1nonc1NC(C)=O ?
M1 antagonist: 0.0066; S1P3 ag: -1; RORA act: -5; S1P1 ag-PAM: 15; SF-1 act: -7; M1 ag: -0.12

What do the screens show for `Cc1nn(-c2ccccc2)c(Cl)c1C(=O)N1CCN(c2ncnc3c2cnn3-c2ccccc2)CC1`?
M1 antagonist: -3.4*; S1P3 ag: -1; RORA act: -37; S1P1 ag-PAM: 28; SF-1 act: -10; M1 ag: 2.5*; M1 ag confirm: -27*; M4 ag counter: -57

What do the screens show for `O=C(Nc1nc2nc(-c3ccccc3)cc(-c3ccccc3)n2n1)c1ccco1`?
M1 antagonist: 0.021; S1P3 ag: 0; RORA act: -8; S1P1 ag-PAM: -10; SF-1 act: 3; M1 ag: 3.8*; M1 ag confirm: -24*; M4 ag counter: -57

Results for Nc1ccc2c(C(F)(F)F)cc(=O)oc2c1 ?
M1 antagonist: 0.2; S1P3 ag: 1; RORA act: 18; S1P1 ag-PAM: 20; SF-1 act: -9; M1 ag: 26*; M1 ag confirm: 171*; M4 ag counter: 146

How did Cc1cc(=O)oc2ccc(OCC(=O)N3CCc4ccccc43)cc12 do in these assays?
M1 antagonist: -0.51; S1P3 ag: 1; RORA act: 3; S1P1 ag-PAM: 14; SF-1 act: -2; M1 ag: 1.6

What do the screens show for `Cc1c(C(=O)NCc2ccccc2)oc2ccc(S(=O)(=O)N3CCCC3)cc12`?
M1 antagonist: 0.52; S1P3 ag: -1; RORA act: -4; S1P1 ag-PAM: 13; SF-1 act: 17; M1 ag: -0.75

What do the screens show for `CN1CC=C2C(C#N)=C(N)C(C#N)(C#N)[C@H](c3cccc(Cl)c3)C2C1` (stereo not given in full)?
M1 antagonist: -0.18; S1P3 ag: 0; RORA act: -11; S1P1 ag-PAM: 8; SF-1 act: -11; M1 ag: 54*; M1 ag confirm: 173*; M4 ag counter: 112

How did COc1ccc(CNC(=O)CSc2nnnn2-c2ccc(O)cc2)cc1 do in these assays?
M1 antagonist: -0.13; RORA act: 2; SF-1 act: -10; M1 ag: -0.024

What do the screens show for `CCCC(c1nnnn1Cc1ccccc1)N1CCN(c2ccccc2OC)CC1` (stereo not given)?
M1 antagonist: -0.76; S1P3 ag: 1; RORA act: -8; S1P1 ag-PAM: -15; SF-1 act: -1; M1 ag: 7.1*; M1 ag confirm: -15; M4 ag counter: -36
